Source: ChEMBL document CHEMBL1255460, “Cyclotide interactions with the nematode external surface” (Antimicrob Agents Chemother, 2010)
Calls of active or inactive are those of the source. No cut-off for these calls is given here.

Experiments:
Assay type in all cases: functional, organism-based
Haemonchus contortus [1] = assay: Antiparasitic activity against adult Haemonchus contortus assessed as decrease in motility
Outline: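 Adult worms in groups of 10 in RPMI-based medium at 37°C, given ivermectin in DMSO at 0.1 to 100 nM, with 0.2% DMSO controls. Motility scored 30 h after start, using the O'Grady and Kotze system. Triplicate.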

Haemonchus contortus [2] = assay: Antiparasitic activity against adult Haemonchus contortus assessed as [3H]inulin uptake at 10 nM
Outline: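 Adult females taken from sheep abomasa 10 to 15 weeks postinfection, held in RPMI 1640-based medium (pH 6.8) at 37°C, in groups of 10. Ivermectin in DMSO given at 0.1 to 100 nM; DMSO-only controls at 0.2% final. [3H]inulin (4 μCi/ml final) added after 6 h. After a further 24 h, worms solubilized in 0.5 M KOH at 50°C overnight, neutralized, and radioactivity counted. Done in triplicate.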

Haemonchus contortus [3] = assay: Antiparasitic activity against adult Haemonchus contortus assessed as [3H]inulin uptake at 1000 nM
Haemonchus contortus [4] = assay: Antiparasitic activity against adult Haemonchus contortus assessed as reduction in FITC-dextran uptake at 10 nM after 24 hrs
Outline: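 Groups of about 10 adult worms held 6 h with or without 10 nM ivermectin. FITC-dextran (40 kDa, 5 mg/ml final) then added. After 24 h, worms washed in PBS, fixed in 10% formalin, and photographed under white and UV light as a measure of feeding.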

Haemonchus contortus [5] = assay: Antiparasitic activity against adult Haemonchus contortus pharyngeal ligation model assessed as decrease [3H]inulin uptake at 10 nM

For IVERMECTIN, which Activity (Haemonchus contortus [1]) is on record?
Its Activity is “Dose-dependent effect”.

And the Activity (Haemonchus contortus [2])?
Its Activity is “inactive”.

What about the Activity (Haemonchus contortus [3]) of the same sequence?
Its Activity is “inactive”.

And the Activity (Haemonchus contortus [4])?
Its Activity is “Active”.

What about the Activity (Haemonchus contortus [5]) of the same sequence?
Its Activity is “Active”.
